Screening results deposited in PubChem by Sanford-Burnham Center for Chemical Genomics.
UPR CHOP act: apoptotic UPR (CHOP) activation; CHO-CHOP luciferase reporter, luminescence; percent of tunicamycin response over DMSO baseline; activation, % at 10 µM; 0.34% of 330,000 active; AID 449763;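 active means at 10 µM dose, activation of 40% or more, normalized to positive control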;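 further: 100% = tunicamycin at 10 µg/mL and 0% = DMSO alone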
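Evaluation: % reporter activation, DMSO baseline versus tunicamycin full activation; System: CHO-CHOP luciferase reporter cell line; Input: 500 cells/well; Incubation: 6 h compound treatment, 37 °C; Measured by: Steady-Glo luciferase luminescence; Dosing: one dose, 10 µM in 0.5% DMSO; Buffer or medium: F12 medium, 10% FBS; Benchmarks: positive tunicamycin 10 µg/mL, negative DMSO alone.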
Apaf1 inhib: blocks human Apaf-1 apoptosome activity | reconstituted apoptosome caspase-3 activity, DEVD-Rh110 fluorescence | inhibition, % at 20 µM | O14727 | AID 489030 | 0.71% of 330,000 active; active means inhibition of at least 40% at 20 µM;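 further: plate controls were DMSO wells for no effect and DEVD-CHO caspase inhibitor wells for full effect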
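Material: reconstituted apoptosome with Apaf-1, cytochrome c, caspase-9, procaspase-3, dATP; medium: pH 7.5 Hepes buffer with CHAPS, BSA, DTT; also added: cytochrome c and DEVD-Rh110 substrate; timing: 30 min plus 50 min, RT; signal: Rh110 fluorescence intensity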
UPR XBP1 act: activators of adaptive arm of unfolded protein response (XBP1) | CHO-XBP1 luciferase reporter, IRE1-XBP1 UPR activation, luminescence; percent of tunicamycin response, DMSO as zero | activation, % at 20 µM | 0.33% of 330,000 active | AID 463104;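 active means versus positive control, 20 µM dose yields 30% or more activation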;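 further: 100% = tunicamycin at 10 µg/mL and 0% = DMSO only wells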
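Assay system: CHO-XBP1 luciferase reporter cells; Schedule: 6 h treatment, 37 °C; Detection: glow luminescence from Steady-Glo reagent; Benchmarks: high control tunicamycin 10 µg/mL final, low control DMSO vehicle only.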
UBC13 inh: blocks human UBC13 polyubiquitin chain formation; TR-FRET; inhibition, % at 20 µM; P61088; 0.47% of 330,000 active; in the data active means inhibition above about 45%, passing the limit was not always enough; inconclusive means no clear call, values can overlap the other calls
Target sequence (P61088 whole entry, looked up): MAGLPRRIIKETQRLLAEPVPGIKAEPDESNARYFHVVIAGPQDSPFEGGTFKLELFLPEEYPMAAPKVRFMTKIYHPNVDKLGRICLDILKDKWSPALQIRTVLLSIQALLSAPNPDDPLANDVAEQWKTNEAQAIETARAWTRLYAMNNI
Mdm2 MdmX PPI: disrupts the human Mdm2-MdmX interaction | inhibition, % at 8 µM | SaOS-2 split-luciferase Mdm2/MdmX complementation, luminescence | 3% of 330,000 active;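 active means inhibition of at least 50% at 8 µM in the primary screen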
Casp3 UBC13 ctr: caspase-3 inhibition (UBC13 counter-screen); AID 488856; shares compounds with UBC13 inh; Recombinant caspase-3, Caspase-Glo 3/7 luminescence, 60 min; 4% of 1,400 active; inhibition, % at 20 µM;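 active means mean inhibition across replicates above about 26%, limit read from the data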;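 further: plate controls were DMSO with caspase-3 for no effect and DMSO wells lacking enzyme for full effect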
Target sequence (P42574 whole entry, looked up): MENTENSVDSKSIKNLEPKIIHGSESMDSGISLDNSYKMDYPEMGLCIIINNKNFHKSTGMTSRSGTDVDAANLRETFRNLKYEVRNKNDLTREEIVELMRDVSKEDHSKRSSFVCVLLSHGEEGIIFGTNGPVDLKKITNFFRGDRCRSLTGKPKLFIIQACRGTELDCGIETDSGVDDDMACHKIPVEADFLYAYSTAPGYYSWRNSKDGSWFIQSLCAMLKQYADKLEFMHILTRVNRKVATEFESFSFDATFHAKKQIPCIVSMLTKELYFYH
UBC13 conf: confirmation of human UBC13 polyubiquitin inhibitors. UBC13 polyubiquitination, TR-FRET, biochemical. shares compounds with UBC13 inh. inhibition, % at 10 µM. 68% of 1,400 active. AID 488859; in the data active means inhibition above about 45%; inconclusive means no clear call, values can overlap the other calls
Starred values were filed as active, the others as inactive; u = inconclusive; x = not tested or not shown. Most compounds without a hit are left out; they make up all but 4.1% or so of the library.

SMILES | UPR CHOP act | Apaf1 inhib | UPR XBP1 act | UBC13 inh | Mdm2 MdmX PPI | Casp3 UBC13 ctr | UBC13 conf
Nc1c(Cl)ncnc1N/N=C/c1cccc(O)c1 | 1.8 | -13.9 | 1.2 | 61.9* | 6.4 | 81.1* | -8.0
COc1ccc(S(=O)(=O)c2ccc(O)cc2)cc1 | 0.7 | -0.2 | -1.2 | 6.0 | 30.0 | x | x
COc1ccc(CN=C2NC(=O)CC(C(=O)Nc3ccccc3C)S2)cc1 (stereo unspecified) | -0.7 | -9.7 | 2.0 | 9.2 | -15.3 | x | x
CC(C)c1ccc(OCC(=O)NNC(=S)NC(=O)C2CC2)cc1 | -1.7 | 6.5 | 0.6 | 61.8* | 29.7 | -1.4 | 98.6*
COc1ccc(OCC(O)CNC(C)c2ccccc2)cc1 (stereo unspecified) | -2.4 | 9.4 | 2.3 | 4.8 | -22.7 | x | x
O=C1CC(NS(=O)(=O)c2ccc(F)cc2)CN1c1ccc2c(c1)OCCO2 (stereo unspecified) | -0.6 | 0.4 | -1.9 | 3.6 | 11.7 | x | x
CCN(CC)C(=O)CSc1nnc(-c2ccccn2)n1Cc1ccccc1 | -1.3 | -5.9 | -1.5 | 9.7 | 13.9 | x | x
CCCCN1C(=N)N([C@@H](CCC)CN2CCC[C@H]2CN2C(N)=NC[C@H]2CC(C)C)C[C@H]1Cc1ccccc1 | 1.3 | 17.2 | 0.5 | 51.2* | 1.0 | 2.2 | 37.8
CC(=O)N1CCOc2ccc(S(=O)(=O)NCc3ccc(C)cc3)cc21 | -0.2 | -0.6 | -3.7 | 1.3 | 27.8 | x | x
CCOc1ccc(N(CC(=O)Nc2nccs2)S(=O)(=O)c2c(C)[nH]c(=O)[nH]c2=O)cc1 | -1.4 | 4.1 | 1.2 | -1.1 | 3.0 | x | x
Cc1ccc(S(=O)(=O)N2CCCC2CNC(=O)c2ccc(F)c(F)c2)cc1 (stereo unspecified) | 0.5 | 17.4 | -0.1 | -5.6 | 9.7 | x | x
CC1CCN(c2ccc3nnc(CCC(=O)N4CCN(c5ccc(F)cc5)CC4)n3n2)CC1 | 3.6 | 0.3 | -0.5 | -0.8 | 27.1 | x | x
Cc1ccc(C(C(=O)NCC2CCCO2)N(C(=O)c2snc(C(N)=O)c2N)c2ccc3c(c2)OCCO3)cc1 (stereo unspecified) | -0.2 | 25.8 | -2.0 | 56.0* | 14.6 | 0.6 | 79.2*
CCC(CO)Oc1cc(NCc2ccc(C(F)(F)F)cc2)c2ncn(C(C)C)c2c1 (stereo unspecified) | -0.5 | 25.8 | -1.1 | 5.2 | 22.5 | x | x
COc1ccc(C(C(=O)NC2CCCCC2)N(Cc2cccnc2)C(=O)c2snc(C(N)=O)c2N)cc1 (stereo unspecified) | 1.0 | 2.2 | -3.5 | 16.2 | -23.9 | x | x
COc1ccc(OCC(=O)OCC(=O)NC2CCCCC2C)cc1 (stereo unspecified) | 1.4 | -15.2 | 0.8 | 16.0 | -14.5 | x | x
O=S(=O)(NCc1cn2ccsc2n1)c1ccc2c(c1)OCCO2 | -1.2 | -3.2 | -3.3 | 3.8 | -7.4 | x | x
O=C(NCCCN1CCOCC1)c1ccc2c(c1)N(Cc1ccccc1F)C(=O)c1ccccc1S2=O (stereo unspecified) | -2.0 | 12.6 | -6.7 | -7.3 | 11.0 | x | x
N#Cc1ccc(OCC(=O)NNC(=S)NC(=O)C2CC2)cc1 | -1.8 | -3.2 | 1.0 | 105.5* | -3.1 | -1.3 | 101.5*
COc1ccc(C(=O)COc2ccccc2C(=O)Nc2ccccc2)cc1 | 3.6 | 14.3 | -2.4 | -4.3 | -8.7 | x | x
O=C(c1ccc(-c2cc(O)c3ncccc3c2)cc1)N1CCNCC1 | 0.4 | 18.2 | 1.2 | 113.9* | 34.6 | -3.8 | 116.9*
N#CC1=C(N)Oc2cc(N)ccc2C1c1ccc(Cl)cc1 (stereo unspecified) | 3.8 | 11.5 | -0.7 | 3.8 | 3.2 | x | x
Cc1cc(C(=O)Nc2c(F)c(F)c(F)c(F)c2F)n(-c2ccccc2)n1 | -1.0 | 0.5 | -1.3 | -1.7 | -1.0 | x | x
COc1ccccc1NC(=O)CNC(=O)CC12CC3CC(CC(C3)C1)C2 | -0.1 | 8.4 | 1.8 | 80.1* | 11.6 | 3.4 | 78.8*
O=c1o[nH]c(-c2ccccc2)c1-c1ccccc1 | -0.5 | 14.8 | -3.2 | -10.0 | 14.3 | x | x
SMILES | UPR CHOP act | Apaf1 inhib | UPR XBP1 act | UBC13 inh | Mdm2 MdmX PPI | Casp3 UBC13 ctr | UBC13 conf
CCC(C)[C@H]1CN=C(N)N1CCc1cccc2ccccc12 (stereo partly specified) | 1.4 | 39.3 | 0.0 | 45.1* | 39.8 | 1.9 | 50.8*
Cc1cc(C(=O)NNC(=S)NC(=O)/C=C/c2ccccc2Cl)n[nH]1 | 0.5 | -1.4 | -2.4 | 91.6* | 2.0 | -5.9 | 88.8*
C#CCOCCOCCOCCNc1nc(N2CCN(C(=O)[C@H]([C@@H](C)CC)n3cc([C@@H](N)CO)nn3)CC2)nc(N2CCN(C(=O)[C@H](Cc3cc4ccccc4[nH]3)n3cc([C@@H](N)C(C)CC)nn3)CC2)n1 (stereo partly specified) | -0.5 | 47.9* | -1.3 | 59.6* | 15.2 | 8.4 | 46.2*
Cc1ccc(-n2nc3c4c(cccc4c2=O)-c2ccccc2-3)cc1 | -0.5 | 15.6 | 5.9 | 45.7* | 24.8 | 8.5 | 38.6
O=S1(=O)CC(O)C(N=Nc2c(O)n(Cc3ccccc3)c3ccccc23)C1 (stereo unspecified) | -0.5 | -10.4 | -2.3 | 55.5* | 13.1 | 3.4 | 43.7
O=C(Nc1cccc(F)c1)c1cc(S(=O)(=O)NCCC2=CCCCC2)ccc1F | 0.0 | 22.3 | -2.1 | 47.9* | 18.2 | -2.4 | 29.7
Cc1ccc(OCC(=O)NNC(=S)NC(=O)C2CC2)c(C)c1 | -0.1 | -4.6 | -1.5 | 85.1* | 38.8 | 1.9 | 105.6*
CCOc1ccc(NC(=O)NNC(=O)c2ccc3ccccc3c2O)cc1 | -0.2 | 13.0 | -5.1 | 49.0* | 17.9 | -1.6 | 16.5
Cc1ccc(NC(=O)CSc2nnc(-c3ccoc3C)n2CCCN(C)C)cc1Cl | 2.2 | 13.9 | -3.0 | -5.9 | -15.6 | x | x
Cc1ccc(N(CC(=O)NCCSc2ccccn2)S(=O)(=O)c2ccc(F)cc2)cc1 | 1.4 | -0.4 | -5.5 | 5.3 | 11.8 | x | x
Cc1ccc(N2C(=O)[C@@H]3C(C(=O)CCN4C(=O)c5ccccc5C4=O)=NN[C@@H]3C2=O)cc1 | -2.7 | -6.7 | -0.9 | -0.4 | 3.2 | x | x
O=C(CCN=C1NS(=O)(=O)c2ccccc21)OCc1nnc(-c2ccccc2)o1 | 4.4 | 0.3 | 4.8 | 1.0 | 0.0 | x | x
CC(C)(C)c1ccc(C(=O)N2CCNCC2)cc1 | -2.0 | -2.1 | 4.5 | 10.5 | 4.6 | x | x
Cc1nnc(NC(=O)CSc2nnc(Cc3cccn3C)n2CCc2ccccc2)s1 | 0.0 | -1.0 | -1.3 | -0.8 | -13.9 | x | x
Cc1cc(C)cc(N(C(=O)c2snc(C(N)=O)c2N)C(C(=O)NCC2CCCO2)c2ccc(C)o2)c1 (stereo unspecified) | 1.6 | 16.0 | -3.4 | 60.5* | -2.3 | -0.2 | 49.1*
NC1=NC[C@H](Cc2ccc(O)cc2)N1CCc1cc(C(F)(F)F)cc(C(F)(F)F)c1 | 0.5 | 28.0 | -3.9 | 51.6* | -9.3 | -6.0 | 33.1
COc1ccc(-c2csc(NC(C)c3nc4cc(C(=O)NCCCO)ccc4n3Cc3ccc(C)cc3)n2)cc1 (stereo unspecified) | 2.3 | 10.9 | 0.1 | 53.2* | 27.5 | -2.6 | 23.0
C#CCOCCOCCOCCNc1nc(N2CCN(C(=O)[C@H](CCC(=O)O)n3cc(C(N)Cc4ccc(O)cc4)nn3)CC2)nc(N2CCN(C(=O)[C@H](CCCCN)n3cc(C(N)[C@H](C)CC)nn3)CC2)n1 (stereo partly specified) | 1.1 | -2.3 | -0.2 | -6.9 | 13.1 | x | x
